Activity calls are given as the source filed them. No cut-off for these calls is given here.
Key:
[1] = Selectivity index, ratio of IC50 for cytotoxicity against CHO-MG cells assessed as reduction in cell viability after 48 hrs by MTS assay to IC50 for […] human L3.6PL cells assessed as reduction in cell viability after 48 hrs by MTS assay
In short: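 The ratio is of 48 h IC50 values from MTS growth assays. CHO K1/CHO-MG cells were plated at 1000 cells/well and L3.6pl at 500 cells/well, drug in PBS was added after overnight incubation, and absorbance was read at 490 nm. IC50 is 50% growth versus untreated control; runs were done twice in triplicate.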

L3.6pl [2] = assay: Effect on polyamine level in human L3.6PL cells assessed as phenylalanine level per mg protein in supernatant at 5 uM measured after 72 hrs in presence of amine oxidase suppressor aminoguanidine by LCMS analysis (reference value: 14299 +/- 7194 pmol/mg); type: functional
[3] = biological target: Large neutral amino acids transporter small subunit 1 (Homo sapiens) (UniProt Q01650); assay: Inhibition of LAT1-mediated amino acid transport in human L3.6PL cells assessed as reduction in intracellular methionine level measured after 72 hrs by LCMS analysis; type: cell-based
Chain of Large neutral amino acids transporter small subunit 1 (Homo sapiens) (Q01650 whole entry): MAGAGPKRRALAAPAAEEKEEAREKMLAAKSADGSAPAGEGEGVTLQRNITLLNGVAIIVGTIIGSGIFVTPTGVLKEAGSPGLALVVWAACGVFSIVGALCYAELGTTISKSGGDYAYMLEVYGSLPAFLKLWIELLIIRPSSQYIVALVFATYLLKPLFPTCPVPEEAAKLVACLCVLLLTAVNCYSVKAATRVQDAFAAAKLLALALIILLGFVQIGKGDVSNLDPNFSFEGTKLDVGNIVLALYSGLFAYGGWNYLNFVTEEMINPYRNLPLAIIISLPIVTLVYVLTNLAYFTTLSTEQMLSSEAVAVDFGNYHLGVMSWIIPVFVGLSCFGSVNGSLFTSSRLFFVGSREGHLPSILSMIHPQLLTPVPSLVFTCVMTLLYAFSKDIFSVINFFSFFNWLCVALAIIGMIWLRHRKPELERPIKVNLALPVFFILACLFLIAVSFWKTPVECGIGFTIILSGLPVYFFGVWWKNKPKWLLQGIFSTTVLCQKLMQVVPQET
In short: (§1)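 L3.6pl cells (50,000 cells/mL, 10 mL, 1 mM aminoguanidine) were seeded in poly-lysine-treated 9 cm dishes and incubated overnight at 37°C. They were then dosed with compound at 2, 5 or 7 μM from PBS stocks (2, 5, 7 mM) and incubated 72 h. Runs were done in triplicate, with amino acid levels per mg protein.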

CHO-K1 [4] = assay: Induction of polyamine efflux in aminoguanidine pretreated CHOK1 cells assessed as reduction in cell viability measured after 72 hrs in presence of putrescine by MTS assay; type: ADME, cell-based, Cricetulus griseus; conditions: chinese hamster, cho-k1, 72 h
L3.6pl [5] = assay: Effect on polyamine level in human L3.6PL cells assessed as intracellular putrescine level at 7 uM measured after 72 hrs in presence of amine oxidase suppressor aminoguanidine by LCMS analysis relative to control; type: functional; conditions: in the assay text read “by N-dansylation and HPLC analysis” for “by LCMS analysis”
In short: (§2)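 L3.6pl cells, 50,000 cells/mL in 10 mL per Petri dish with 1 mM aminoguanidine, plated overnight. Dosed with compound at 2, 5 or 7 μM from PBS stocks, then 72 h at 37°C. Intracellular polyamines measured by N-dansylation and HPLC, in duplicate, as nmol/mg protein against a parallel untreated control.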

L3.6pl [6] = assay: Effect on polyamine level in human L3.6PL cells assessed as ornithine level per mg protein in supernatant at 2 uM measured after 72 hrs in presence of amine oxidase suppressor aminoguanidine by LCMS analysis (reference value: 10588 +/- 3212 pmol/mg); type: functional
[7] = biological target: Large neutral amino acids transporter small subunit 1 (Homo sapiens) (UniProt Q01650); assay: Induction of LAT1-mediated polyamine efflux in aminoguanidine pretreated human L3.6PL cells assessed as reduction in cell viability at 5 uM measured after 72 hrs in presence of spermine by MTS assay; type: cell-based
In short: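 L3.6pl cells pre-incubated 24 h with 250 μM aminoguanidine. Then given increasing compound plus putrescine, spermidine or spermine, each fixed at 1 or 5 μM, for 72 h at 37°C. Growth by MTS relative to untreated control.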

L3.6pl [8] = assay: Potentiation of 2 uM N-(anthracenylmethyl) homospermidine-induced toxicity in human L3.6PL cells assessed as increase in Ant-44-induced reduction in cell growth measured after 72 hrs in presence of amine oxidase suppressor aminoguanidine by MTS assay; type: functional, cell-based
In short: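 L3.6pl cells (500 cells/well) were pretreated 24 h with 250 μM aminoguanidine in PBS, then given Ant-44 (2 μM) with increasing compound for 72 h at 37°C. MTS growth was read, with EC50 relative to the Ant-44-only control.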

L3.6pl [9] = assay: Cytotoxicity against human L3.6PL cells assessed as reduction in cell viability at 0.25 to 20 uM measured after 24 to 72 hrs by MTS assay; type: cell-based
In short: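 Time course in L3.6pl cells, 500 cells/well, with compound alone for 24, 48 and 72 h exposure at 37°C. Growth by MTS absorbance at 490 nm relative to untreated control.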

[10] = biological target: Large neutral amino acids transporter small subunit 1 (Homo sapiens) (UniProt Q01650); assay: Inhibition of LAT1-mediated amino acid transport in human L3.6PL cells assessed as reduction in intracellular leucine level by measuring leucine level per mg protein in cell lysate at 5 uM measured after 72 hrs by LCMS analysis (reference value: 232 +/- 10 pmol/mg); type: cell-based; in short: as §1
CHO-K1 [11] = assay: Induction of polyamine efflux in aminoguanidine pretreated CHOK1 cells assessed as reduction in cell viability measured after 72 hrs in presence of spermine by MTS assay; type: ADME, cell-based, Cricetulus griseus; conditions: chinese hamster, cho-k1, 72 h
[12] = biological target: Large neutral amino acids transporter small subunit 1 (Homo sapiens) (UniProt Q01650); assay: Inhibition of LAT1-mediated amino acid transport in human L3.6PL cells assessed as reduction in intracellular methionine level by measuring methionine level per mg protein in cell lysate at 2 uM measured after 72 hrs by LCMS analysis (reference value: 167 +/- 67 pmol/mg); type: cell-based; in short: as §1
[13] = biological target: Large neutral amino acids transporter small subunit 1 (Homo sapiens) (UniProt Q01650); assay: Induction of LAT1-mediated polyamine efflux in human L3.6PL cells assessed as increase in [3H]leucine efflux at 60 uM measured after 30 mins at 37 degC in presence of LAT1 inhibitor JPH-203 by scintillation counting method; type: cell-based
L3.6pl [14] = assay: Effect on polyamine level in human L3.6PL cells assessed as decrease in intracellular spermidine level at 2 to 7 uM measured after 72 hrs in presence of amine oxidase suppressor aminoguanidine by LCMS analysis; type: functional, cell-based; conditions: in the assay text read “by N-dansylation and HPLC analysis” for “by LCMS analysis”; in short: as §2
[15] = biological target: Large neutral amino acids transporter small subunit 1 (Homo sapiens) (UniProt Q01650); assay: Inhibition of LAT1-mediated amino acid transport in human L3.6PL cells assessed as reduction in intracellular leucine level measured after 72 hrs by LCMS analysis; type: cell-based; in short: as §1
[16] = Toxicity in mouse at 1 mg/kg, ip measured over 24 hrs; type: organism-based; conditions: in vivo
[17] = biological target: Large neutral amino acids transporter small subunit 1 (Homo sapiens) (UniProt Q01650); assay: Inhibition of LAT1-mediated [3H]-leucine uptake in human L3.6PL cells measured after 2 mins by scintillation counting analysis; type: cell-based
L3.6pl [18] = assay: Effect on polyamine level in human L3.6PL cells assessed as agmatine level per mg protein in supernatant at 5 uM measured after 72 hrs in presence of amine oxidase suppressor aminoguanidine by LCMS analysis (reference value: 101 pmol/mg); type: functional
CHO-K1 [19] = assay: Induction of polyamine efflux in aminoguanidine pretreated CHOK1 cells assessed as reduction in cell viability measured after 72 hrs in presence of spermidine by MTS assay; type: ADME, cell-based, Cricetulus griseus; conditions: chinese hamster, cho-k1, 72 h
L3.6pl [20] = assay: Effect on polyamine level in human L3.6PL cells assessed as putrescine level per mg protein in supernatant at 2 uM measured after 72 hrs in presence of amine oxidase suppressor aminoguanidine by LCMS analysis (reference value: 977 +/- 522 pmol/mg); type: functional
CHO-MG = assay: Cytotoxicity against CHO-MG cells assessed as reduction in cell viability after 48 hrs by MTS assay; type: cell-based; conditions: Cricetulus griseus
In short: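 Cells in RPMI 1640 with 10% FBS, 1% penicillin/streptomycin, 37°C, 5% CO2, with aminoguanidine (1 mM for CHO K1 and CHO-MG, 250 μM for L3.6pl). Plated overnight at 1000 cells/well (CHO lines) or 500 cells/well (L3.6pl). Compound in PBS added, 48 h exposure. Growth read as MTS formazan absorbance at 490 nm. IC50 is the dose giving 50% relative growth versus untreated control. Run twice in triplicate.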

## CC(C)CCN1CCN([C@@H](CNCc2ccccc2)CC2CCCCC2)C[C@@H]1CC(C)C
[1]
  Ratio IC50: 2
L3.6pl [2]
  Activity: 160462 pmol/mg
[3]
  inhibition: Dose-dependent effect
CHO-K1 [4]
  Activity: Active
L3.6pl [5]
  Activity: 83%
L3.6pl [6]
  Activity: 9249 pmol/mg
[7]
  Activity: Active
L3.6pl [8]
  EC50: 0.29 µM
L3.6pl [9]
  Activity: Toxic
[10]
  Activity: 94 pmol/mg
CHO-K1 [11]
  Activity: Active
[12]
  Activity: 226 pmol/mg
[13]
  Activity: inactive
L3.6pl [14]
  Activity: Active
[15]
  inhibition: Dose-dependent effect
[16]
  Activity: Non-Toxic
[17]
  inhibition: inactive
L3.6pl [18]
  Activity: 485 pmol/mg
CHO-K1 [19]
  Activity: Active
L3.6pl [20]
  Activity: 938 pmol/mg
CHO-MG
  IC50: 8.93 µM

From ChEMBL document CHEMBL4613249, “Serendipitous Discovery of Leucine and Methionine Depletion Agents during the Search for Polyamine Transport Inhibitors” (J Med Chem, 2020)
